For assay [1], the system named is SH-SY5Y. The assay is described as follows: Cytotoxicity against human SH-SY5Y cells overexpressing dominant negative mutant of p53 upto 100 uM. It is filed as functional, cell-based. The essentials:
(§1)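 Viability by MTS tetrazolium reduction. Neuroblastoma SH-SY5Y and SH-SY5Y-5.6 lines (HA-tagged 91-aa mini p53) were seeded the day before at 10⁵ cells/mL in RPMI with hygromycin 0.1 mg/mL. Exposure was 24 h; MTS was added at hour 20 (final 0.04 mg/well) for 4 h at 37 °C. Dose-response was run on reproducible hits.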

The subject of assay [2] is SH-SY5Y. The assay is described as follows: Cytotoxicity against human wild type SH-SY5Y cells upto 100 uM. Type of assay: functional, cell-based. The method, boiled down: as §1
In assay [3] the test system is SH-SY5Y. The assay is described as follows: Cytotoxicity against human wild type SH-SY5Y cells. Type of assay: functional, cell-based. The method, boiled down:
as §1

For assay [4], the system named is SH-SY5Y. The assay is described as follows: Cytotoxicity against human SH-SY5Y cells overexpressing dominant negative mutant of p53. Type of assay: functional, cell-based. The essentials: as §1
The test system of assay [5] is SH-SY5Y. The assay is described as follows: Selectivity ratio of IC50 for human SH-SY5Y cells overexpressing dominant negative mutant of p53 to IC50 for human wild type SH-SY5Y cells. Type of assay: functional.
Assay [6] concerns SH-SY5Y. The assay is described as follows: Induction of apoptosis in human SH-SY5Y cells assessed as DNA ladder activity. Type of assay: functional, cell-based.
The subject of assay [7] is SH-SY5Y. The assay is described as follows: Induction of apoptosis in human SH-SY5Y cells assessed as nuclear accumulation of p53. Type of assay: functional, cell-based.

Calls of active or inactive are those of the source. The rule behind the calls is not given here.

This note sets out measurements from ChEMBL document CHEMBL1148140, “Isolation of streptonigrin and its novel derivative from Micromonospora as inducing agents of p53-dependent cell apoptosis” (J Nat Prod, 2002).

For orientation: IC50 means the concentration needed to halve the response being measured. The low end stands for greater potency in that assay, the high end for weaker potency in that assay.

`CC(C)/C=c1\c(=O)[nH]/c(=C\c2ccccc2)c(=O)n1C`: the outcome in assay [1] and in assay [2] was inactive.

Take `COC1=C(NC(C)C(C)=O)C(=O)c2nc(-c3nc(C(=O)O)c(C)c(-c4ccc(OC)c(OC)c4O)c3N)ccc2C1=O` (stereo not drawn): the IC50 in assay [3] came to 0.9 µM; in assay [4] it was 75 µM.

Regarding `COC1=C(N)C(=O)c2nc(-c3nc(C(=O)O)c(C)c(-c4ccc(OC)c(OC)c4O)c3N)ccc2C1=O` [STREPTONIGRIN], the “Ratio IC50” value in assay [5] is 92. Moreover, the IC50 in assay [3] stood at 0.05 µM; in assay [4], 4.6 µM. The outcome in assay [6] and in assay [7] was Active.

In the case of `C[C@H]1CNCCN1S(=O)(=O)c1cccc2cnccc12`, the results for the IC50 in assay [3] and in assay [4] were 40 µM and 80 µM, respectively.

For the molecule `CC(C)/C=c1\[nH]c(=O)/c(=C/c2ccccc2)[nH]c1=O`, the outcome in assay [1] and in assay [2] was inactive.
